Test results published in ChEMBL document CHEMBL4371071, “Muscarinic agonist, (±)-quinuclidin-3-yl-(4-fluorophenethyl)(phenyl)carbamate: High affinity, but low subtype selectivity for human M1 - M5 muscarinic acetylcholine receptors” (Bioorg Med Chem Lett, 2019).

What follows are compounds tested against T1, Muscarinic acetylcholine receptor M4 (Homo sapiens) (UniProt P08173) (assay: Displacement of [3H]NMS from human M4 AChR expressed in CHO cell membranes at 100 uM after 1 to 2 hrs by liquid scintillation spectrometry method relative to control). Conditions: not given.
T1 sequence (whole entry): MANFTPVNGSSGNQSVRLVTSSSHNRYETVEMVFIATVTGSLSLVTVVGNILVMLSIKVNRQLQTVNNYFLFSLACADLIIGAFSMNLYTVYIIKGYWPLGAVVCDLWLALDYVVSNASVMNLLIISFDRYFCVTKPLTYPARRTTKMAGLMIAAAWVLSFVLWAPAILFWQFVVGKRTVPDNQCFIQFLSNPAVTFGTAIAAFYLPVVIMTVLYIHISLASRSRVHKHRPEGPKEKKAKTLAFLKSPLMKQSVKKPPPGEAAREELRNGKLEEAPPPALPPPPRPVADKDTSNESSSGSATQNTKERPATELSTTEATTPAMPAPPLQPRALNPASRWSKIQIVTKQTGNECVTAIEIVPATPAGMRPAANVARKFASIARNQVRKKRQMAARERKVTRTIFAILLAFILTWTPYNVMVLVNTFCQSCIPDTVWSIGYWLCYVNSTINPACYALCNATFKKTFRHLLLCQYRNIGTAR
Summary of the method: (§1)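 CHO membranes expressing the human subtype (20 µg protein/well) with 0.3 nM [3H]NMS and analog (1 nM–100 µM) in 50 mM Tris-HCl pH 7.4, 2 h at 25 °C. […] Filtered on GF/B, washed, counted by scintillation. IC50 taken from curves to give Ki; three independent experiments in duplicate.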

Row | SMILES | Imax [%]
1 | COc1ccc(CCN(C(=O)OC2CN3CCC2CC3)c2ccccc2)cc1 (racemic) | 99.9

These compounds were tested against T2, Muscarinic acetylcholine receptor M2 (Homo sapiens, UniProt P08172) (assay: Displacement of [3H]NMS from human M2 AChR expressed in CHO cell membranes after 1 to 2 hrs by liquid scintillation spectrometry method). Conditions: not given.
T2 sequence (P08172 whole entry): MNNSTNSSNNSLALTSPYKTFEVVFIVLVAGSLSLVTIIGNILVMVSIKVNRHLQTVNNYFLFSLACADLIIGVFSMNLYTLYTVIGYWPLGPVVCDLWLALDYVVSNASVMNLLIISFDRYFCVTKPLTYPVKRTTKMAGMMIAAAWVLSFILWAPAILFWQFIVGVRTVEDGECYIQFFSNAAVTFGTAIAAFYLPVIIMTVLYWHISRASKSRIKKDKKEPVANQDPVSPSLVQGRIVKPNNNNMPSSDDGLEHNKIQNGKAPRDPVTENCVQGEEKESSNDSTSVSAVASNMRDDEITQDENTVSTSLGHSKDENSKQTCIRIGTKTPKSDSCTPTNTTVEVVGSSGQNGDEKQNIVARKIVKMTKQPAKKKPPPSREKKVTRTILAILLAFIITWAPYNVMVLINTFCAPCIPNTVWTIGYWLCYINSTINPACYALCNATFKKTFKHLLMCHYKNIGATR
Summary of the method: as §1

Row | SMILES | Ki [nM]
2 | COc1ccc(CCN(C(=O)OC2CN3CCC2CC3)c2ccccc2)cc1OC (racemic) | 350
3 | Cc1ccc(COC(=O)N(c2ccccc2)C2CN3CCC2CC3)cc1F (configuration not stated) | 30
4 | COc1ccc(CCN(C(=O)OC2CN3CCC2CC3)c2ccccc2)cc1 (racemic) | 130

These compounds were tested against T3, Muscarinic acetylcholine receptor M1 (Homo sapiens) (UniProt P11229). Conditions: CHO, at 100 µM.
T3 sequence (whole entry): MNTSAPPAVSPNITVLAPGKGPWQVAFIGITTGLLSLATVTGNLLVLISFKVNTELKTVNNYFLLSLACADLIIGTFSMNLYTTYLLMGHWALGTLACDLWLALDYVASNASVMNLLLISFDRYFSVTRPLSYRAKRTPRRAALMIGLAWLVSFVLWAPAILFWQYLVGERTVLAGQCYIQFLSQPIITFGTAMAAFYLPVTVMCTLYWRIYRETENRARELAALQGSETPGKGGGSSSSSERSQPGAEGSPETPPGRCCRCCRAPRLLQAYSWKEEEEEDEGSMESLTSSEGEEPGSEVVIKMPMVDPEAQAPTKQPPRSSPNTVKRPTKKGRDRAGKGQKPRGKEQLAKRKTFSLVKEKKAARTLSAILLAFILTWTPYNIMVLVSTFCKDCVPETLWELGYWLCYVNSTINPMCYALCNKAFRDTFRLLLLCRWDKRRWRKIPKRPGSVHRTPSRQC

Row | SMILES | Imax [%]
5 | COc1ccc(CCN(C(=O)OC2CN3CCC2CC3)c2ccccc2)cc1OC (racemic) | 100
6 | Cc1ccc(COC(=O)N(c2ccccc2)C2CN3CCC2CC3)cc1F (configuration not stated) | 100
7 | COc1ccc(CCN(C(=O)OC2CN3CCC2CC3)c2ccccc2)cc1 (racemic) | 100

Each compound was assayed against T4, Muscarinic acetylcholine receptor M5 (Homo sapiens) (UniProt P08912) (assay: Displacement of [3H]NMS from human M5 AChR expressed in CHO cell membranes at 100 uM after 1 to 2 hrs by liquid scintillation spectrometry method relative to control). Conditions: not given.
T4 sequence (whole entry): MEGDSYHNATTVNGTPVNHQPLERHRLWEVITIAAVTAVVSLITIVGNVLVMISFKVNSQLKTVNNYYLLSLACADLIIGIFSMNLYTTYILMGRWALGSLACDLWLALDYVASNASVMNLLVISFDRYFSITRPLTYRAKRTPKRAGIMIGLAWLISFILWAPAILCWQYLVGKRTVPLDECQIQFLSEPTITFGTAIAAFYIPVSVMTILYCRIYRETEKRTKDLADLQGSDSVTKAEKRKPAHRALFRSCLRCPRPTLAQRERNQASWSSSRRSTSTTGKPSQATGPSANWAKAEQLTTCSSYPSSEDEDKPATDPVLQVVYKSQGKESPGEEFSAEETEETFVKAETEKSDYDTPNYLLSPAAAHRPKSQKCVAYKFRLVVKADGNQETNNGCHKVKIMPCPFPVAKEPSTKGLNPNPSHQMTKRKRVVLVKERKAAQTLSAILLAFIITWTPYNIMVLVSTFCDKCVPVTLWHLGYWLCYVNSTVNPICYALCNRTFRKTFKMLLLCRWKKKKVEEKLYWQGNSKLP
Summary of the method: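 CHO membranes expressing human M5 (10 µg protein/well) with 0.3 nM [3H]NMS and analog (1 nM–100 µM) in 50 mM Tris-HCl pH 7.4, 2 h at 25 °C. […] Filtered on GF/B, counted by scintillation. IC50 converted to Ki; three independent experiments in duplicate.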

Row | SMILES | Imax [%]
8 | COc1ccc(CCN(C(=O)OC2CN3CCC2CC3)c2ccccc2)cc1OC (racemic) | 99.8
9 | Cc1ccc(COC(=O)N(c2ccccc2)C2CN3CCC2CC3)cc1F (configuration not stated) | 97.4
10 | COc1ccc(CCN(C(=O)OC2CN3CCC2CC3)c2ccccc2)cc1 (racemic) | 100

Each compound was assayed against T5, Muscarinic acetylcholine receptor M5 (Homo sapiens, UniProt P08912) (assay: Displacement of [3H]NMS from human M5 AChR expressed in CHO cell membranes after 1 to 2 hrs by liquid scintillation spectrometry method). Conditions: not given.
T5 sequence (P08912 whole entry): T4 sequence (whole entry)
Summary of the method: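 CHO membranes expressing human M5 (10 µg protein/well) with 0.3 nM [3H]NMS and analog (1 nM–100 µM) in 50 mM Tris-HCl pH 7.4, 2 h at 25 °C. Filtered on GF/B, counted by scintillation. IC50 converted to Ki; three independent experiments in duplicate.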

Row | SMILES | Ki [nM]
11 | COc1ccc(CCN(C(=O)OC2CN3CCC2CC3)c2ccccc2)cc1OC (racemic) | 65
12 | Cc1ccc(COC(=O)N(c2ccccc2)C2CN3CCC2CC3)cc1F (configuration not stated) | 30
13 | COc1ccc(CCN(C(=O)OC2CN3CCC2CC3)c2ccccc2)cc1 (racemic) | 10

Each compound was assayed against T6, Muscarinic acetylcholine receptor M2 (Homo sapiens) (UniProt P08172) (assay: Displacement of [3H]NMS from human M2 AChR expressed in CHO cell membranes at 100 uM after 1 to 2 hrs by liquid scintillation spectrometry method relative to control). Conditions: not given.
T6 sequence (whole entry): T2 sequence (P08172 whole entry)
Summary of the method: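 CHO membranes expressing the human subtype (20 µg protein/well) with 0.3 nM [3H]NMS and analog (1 nM–100 µM) in 50 mM Tris-HCl pH 7.4, 2 h at 25 °C. Filtered on GF/B, washed, counted by scintillation. IC50 taken from curves to give Ki; three independent experiments in duplicate.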

Row | SMILES | Imax [%]
14 | COc1ccc(CCN(C(=O)OC2CN3CCC2CC3)c2ccccc2)cc1OC (racemic) | 98.6
15 | Cc1ccc(COC(=O)N(c2ccccc2)C2CN3CCC2CC3)cc1F (configuration not stated) | 99.7
16 | COc1ccc(CCN(C(=O)OC2CN3CCC2CC3)c2ccccc2)cc1 (racemic) | 99.7

Organism: Homo sapiens
Assay: Selectivity ratio of Ki for displacement of [3H]NMS from human M1 AChR expressed in CHO cell membranes to Ki for displacement of [3H]NMS from human M5 AChR expressed in CHO cell membranes
Conditions: not given

Row | SMILES | Ratio Ki
17 | COc1ccc(CCN(C(=O)OC2CN3CCC2CC3)c2ccccc2)cc1OC (racemic) | 1.5
18 | Cc1ccc(COC(=O)N(c2ccccc2)C2CN3CCC2CC3)cc1F (configuration not stated) | 1.2
19 | COc1ccc(CCN(C(=O)OC2CN3CCC2CC3)c2ccccc2)cc1 (racemic) | 1

Each compound was assayed against T7, Muscarinic acetylcholine receptor M4 (Homo sapiens, UniProt P08173) (assay: Displacement of [3H]NMS from human M4 AChR expressed in CHO cell membranes after 1 to 2 hrs by liquid scintillation spectrometry method). Conditions: not given.
T7 sequence (P08173 whole entry): T1 sequence (whole entry)
Summary of the method: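 Human M4-expressing CHO membranes (20 µg protein/well) incubated 2 h at 25 °C with 0.3 nM [3H]NMS and analog (1 nM–100 µM) in 50 mM Tris–HCl pH 7.4. […] Filtered, washed, counted by scintillation. IC50 taken from inhibition curves, Ki from three independent duplicate experiments (mean ± SEM).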

Row | SMILES | Ki [nM]
20 | COc1ccc(CCN(C(=O)OC2CN3CCC2CC3)c2ccccc2)cc1 (racemic) | 25

Organism: Homo sapiens
Assay: Selectivity ratio of Ki for displacement of [3H]NMS from human M2 AChR expressed in CHO cell membranes to Ki for displacement of [3H]NMS from human M3 AChR expressed in CHO cell membranes
Conditions: not given

Row | SMILES | Ratio Ki
21 | COc1ccc(CCN(C(=O)OC2CN3CCC2CC3)c2ccccc2)cc1OC (racemic) | 5.7
22 | Cc1ccc(COC(=O)N(c2ccccc2)C2CN3CCC2CC3)cc1F (configuration not stated) | 1.3
23 | COc1ccc(CCN(C(=O)OC2CN3CCC2CC3)c2ccccc2)cc1 (racemic) | 17.1

Each compound was assayed against T8, Muscarinic acetylcholine receptor M3 (Homo sapiens, UniProt P20309) (assay: Displacement of [3H]NMS from human M3 AChR expressed in CHO cell membranes after 1 to 2 hrs by liquid scintillation spectrometry method). Conditions: not given.
Type: cell-based
Target sequence in this assay (P20309 whole entry): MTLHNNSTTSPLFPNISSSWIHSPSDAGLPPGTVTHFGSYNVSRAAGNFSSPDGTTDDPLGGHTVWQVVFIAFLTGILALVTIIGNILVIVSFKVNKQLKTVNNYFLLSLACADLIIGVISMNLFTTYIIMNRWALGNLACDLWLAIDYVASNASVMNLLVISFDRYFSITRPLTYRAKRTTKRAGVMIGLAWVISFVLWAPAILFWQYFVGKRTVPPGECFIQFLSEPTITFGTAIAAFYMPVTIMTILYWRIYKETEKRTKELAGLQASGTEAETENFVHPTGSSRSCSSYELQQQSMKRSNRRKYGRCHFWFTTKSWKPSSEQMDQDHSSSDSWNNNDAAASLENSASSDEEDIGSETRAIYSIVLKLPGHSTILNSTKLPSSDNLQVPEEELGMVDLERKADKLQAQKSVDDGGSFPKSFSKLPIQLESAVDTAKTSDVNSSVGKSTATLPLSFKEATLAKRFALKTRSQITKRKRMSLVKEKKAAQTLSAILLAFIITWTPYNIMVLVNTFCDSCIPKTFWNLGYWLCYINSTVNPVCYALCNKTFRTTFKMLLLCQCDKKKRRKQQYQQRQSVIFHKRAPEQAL

Row | SMILES | Ki [nM]
24 | COc1ccc(CCN(C(=O)OC2CN3CCC2CC3)c2ccccc2)cc1OC (racemic) | 60
25 | Cc1ccc(COC(=O)N(c2ccccc2)C2CN3CCC2CC3)cc1F (configuration not stated) | 20
26 | COc1ccc(CCN(C(=O)OC2CN3CCC2CC3)c2ccccc2)cc1 (racemic) | 8

These compounds were tested against T9, Muscarinic acetylcholine receptor M1 (Homo sapiens, UniProt P11229) (assay: Displacement of [3H]NMS from human M1 AChR expressed in CHO cell membranes after 1 to 2 hrs by liquid scintillation spectrometry method). Conditions: not given.
T9 sequence (P11229 whole entry): T3 sequence (whole entry)
Type: cell-based

Row | SMILES | Ki [nM]
27 | COc1ccc(CCN(C(=O)OC2CN3CCC2CC3)c2ccccc2)cc1OC (racemic) | 95
28 | Cc1ccc(COC(=O)N(c2ccccc2)C2CN3CCC2CC3)cc1F (configuration not stated) | 40
29 | COc1ccc(CCN(C(=O)OC2CN3CCC2CC3)c2ccccc2)cc1 (racemic) | 10

These compounds were tested against T8, Muscarinic acetylcholine receptor M3. Conditions: CHO, at 100 µM.
Target sequence in this assay (P20309 whole entry, looked up): as the sequence (P20309 whole entry) above

Row | SMILES | Imax [%]
30 | COc1ccc(CCN(C(=O)OC2CN3CCC2CC3)c2ccccc2)cc1OC (racemic) | 99.7
31 | Cc1ccc(COC(=O)N(c2ccccc2)C2CN3CCC2CC3)cc1F (configuration not stated) | 99
32 | COc1ccc(CCN(C(=O)OC2CN3CCC2CC3)c2ccccc2)cc1 (racemic) | 99.9
